# What was measured:
# [1] = AUC in Beagle dog at 1 mg/kg, iv; assay type: ADME, organism-based, Canis lupus familiaris; parameters: dose 1 mg/kg, route intravenous; conditions: plasma
# In short: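 Male beagle dogs received 1 mg/kg iv at 2 mL/kg in 5% dimethylacetamide/75% PEG200/20% (30% SBE-CD). Plasma concentrations are total drug. Values are the mean of two animals.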
# [2] = Oral bioavailability in Sprague-Dawley rat at 30 mg/kg administered as spray dried dispersion; assay type: ADME, organism-based; conditions: in vivo
# In short: (§1)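 Rats were dosed po at 0.6 mL/kg with a 25% amorphous spray dried dispersion (with HPMCAS-HF) in 20 mM Tris buffer with 0.5% methylcellulose + 0.5% HPMCAS-HF, pH 7.4. Plasma concentrations are total drug. Data are mean ± SD of three animals. F is based on 1 mg/kg rat iv data.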
# [3] = Tmax in Sprague-Dawley rat at 30 mg/kg, po administered as spray dried dispersion; assay type: ADME, organism-based; parameters: dose 30 mg/kg, route oral; conditions: in vivo
# [4] = Cmax in Sprague-Dawley rat at 30 mg/kg, po administered as spray dried dispersion; assay type: ADME, organism-based; parameters: dose 30 mg/kg, route oral; conditions: in vivo; in short: as §1
# [5] = AUC in Sprague-Dawley rat at 30 mg/kg, po administered as spray dried dispersion; assay type: ADME, organism-based; parameters: dose 30 mg/kg, route oral; conditions: plasma; in short: as §1
# [6] = Oral bioavailability in Sprague-Dawley rat at 3 mg/kg administered as spray dried dispersion; assay type: ADME, organism-based; conditions: in vivo; in short: as §1
# [7] = Tmax in Sprague-Dawley rat at 3 mg/kg, po administered as spray dried dispersion; assay type: ADME, organism-based; parameters: dose 3 mg/kg, route oral; conditions: in vivo; in short: as §1
# [8] = Cmax in Sprague-Dawley rat at 3 mg/kg, po administered as spray dried dispersion; assay type: ADME, organism-based; parameters: dose 3 mg/kg, route oral; conditions: in vivo; in short: as §1
# [9] = AUC in Sprague-Dawley rat at 3 mg/kg, po administered as spray dried dispersion; assay type: ADME, organism-based; parameters: dose 3 mg/kg, route oral; conditions: plasma; in short: as §1
# [10] = Oral bioavailability in Sprague-Dawley rat at 30 mg/kg administered as milled material in 0.5% methylcellulose; assay type: ADME, organism-based; conditions: in vivo
# In short: (§2)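 Rat po dosing of milled material (2−25 μm premilling, about 190 nm postmilling) suspended in 0.5% methylcellulose. Plasma concentrations are total drug. Data are mean ± SD of three animals. F is calculated from 1 mg/kg rat iv data.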
# [11] = Tmax in Sprague-Dawley rat at 30 mg/kg, po dosing of milled material in 0.5% methylcellulose; assay type: ADME, organism-based; parameters: dose 30 mg/kg, route oral; conditions: in vivo
# In short: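 Nanomilled material (about 190 nm after milling) was suspended in 0.5% methylcellulose and dosed orally to rats. Plasma concentrations are reported as total drug. Values are mean ± SD from three animals.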
# [12] = Cmax in Sprague-Dawley rat at 30 mg/kg, po dosing of milled material in 0.5% methylcellulose; assay type: ADME, organism-based; parameters: dose 30 mg/kg, route oral; conditions: in vivo; in short: as §2
# [13] = AUC in Sprague-Dawley rat at 30 mg/kg, po dosing of milled material in 0.5% methylcellulose; assay type: ADME, organism-based; parameters: dose 30 mg/kg, route oral; conditions: in vivo; in short: as §2
# [14] = Oral bioavailability in Sprague-Dawley rat at 3 mg/kg dosed as milled material in 0.5% methylcellulose; assay type: ADME, organism-based; conditions: in vivo; in short: as §2
# [15] = Tmax in Sprague-Dawley rat at 3 mg/kg, po dosing of milled material in 0.5% methylcellulose; assay type: ADME, organism-based; parameters: dose 3 mg/kg, route oral; conditions: in vivo; in short: as §2
# [16] = Cmax in Sprague-Dawley rat at 3 mg/kg, po dosing of milled material in 0.5% methylcellulose; assay type: ADME, organism-based; parameters: dose 3 mg/kg, route oral; conditions: in vivo; in short: as §2
# [17] = AUC in Sprague-Dawley rat at 3 mg/kg, po dosing of milled material in 0.5% methylcellulose; assay type: ADME, organism-based; parameters: dose 3 mg/kg, route oral; conditions: in vivo; in short: as §2
# [18] = Oral bioavailability in Sprague-Dawley rat at 3 mg/kg administered in 0.5% methylcellulose; assay type: ADME, organism-based; conditions: in vivo
# In short: (§3)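 Rats were dosed orally at 3 mg/kg in 0.5% methylcellulose. Plasma concentrations are total drug. Data are mean ± SD of three animals. F is based on 1 mg/kg rat iv PK.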
# [19] = Tmax in Sprague-Dawley rat at 3 mg/kg, po dosing in 0.5% methylcellulose; assay type: ADME, organism-based; parameters: dose 3 mg/kg, route oral; conditions: in vivo; in short: as §3
# [20] = Cmax in Sprague-Dawley rat at 3 mg/kg, po dosing in 0.5% methylcellulose; assay type: ADME, organism-based; parameters: dose 3 mg/kg, route oral; conditions: in vivo; in short: as §3
# [21] = AUC in Sprague-Dawley rat at 3 mg/kg, po dosing in 0.5% methylcellulose; assay type: ADME, organism-based; parameters: dose 3 mg/kg, route oral; conditions: in vivo; in short: as §3
# [22] = Volume of distribution at steady state in Sprague-Dawley rat at 1 mg/kg, iv; assay type: ADME, organism-based; parameters: dose 1 mg/kg, route intravenous; conditions: in vivo, read-out: Vdss
# In short: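 Rats received an iv dose of 1 mpk in a vehicle of 10% N-methylpyrrolidone and 90% SBE-CD solution prepared at 30%. Plasma concentrations are total drug. Values are mean ± SD from three animals.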
# [23] = Clearance in Sprague-Dawley rat at 1 mg/kg, iv; assay type: ADME, organism-based; parameters: dose 1 mg/kg, route intravenous; conditions: in vivo
# In short: (§4)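 Rats received 1 mg/kg iv in 10% N-methylpyrrolidone and 90% of a 30% SBE-CD solution. Plasma concentrations are total drug. Data are mean ± SD of three animals.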
# [24] = Half life in Sprague-Dawley rat at 1 mg/kg, iv; assay type: ADME, organism-based; parameters: dose 1 mg/kg, route intravenous; conditions: in vivo; in short: as §4
# [25] = AUC in Sprague-Dawley rat at 1 mg/kg, iv; assay type: ADME, organism-based; parameters: dose 1 mg/kg, route intravenous; conditions: plasma; in short: as §4
# [26] = Thermodynamic solubility of the compound in PBS at pH 7.4; assay type: physicochemical; conditions: read-out: Therm_solubility
smiles,measurement,setting,value
Cc1c(Oc2ccc(-n3cnnn3)cc2F)ncnc1N1C2CC3CC1CC(C2)N3C(=O)OC1(C)CC1,AUC,[1],4730 ng·h/mL
same,bioavailability,[2],> 100%
same,Tmax,[3],4 h
same,Cmax,[4],3490 ng/mL
same,AUC,[5],49100 ng·h/mL
same,bioavailability,[6],> 100%
same,Tmax,[7],4.7 h
same,Cmax,[8],484 ng/mL
same,AUC,[9],6140 ng·h/mL
same,bioavailability,[10],31%
same,Tmax,[11],6 h
same,Cmax,[12],912 ng/mL
same,AUC,[13],12500 ng·h/mL
same,bioavailability,[14],78%
same,Tmax,[15],4.7 h
same,Cmax,[16],255 ng/mL
same,AUC,[17],3180 ng·h/mL
same,bioavailability,[18],7.6%
same,Tmax,[19],3 h
same,Cmax,[20],24.2 ng/mL
same,AUC,[21],312 ng·h/mL
same,Vd,[22],3.96 L/kg
same,clearance,[23],13.2 mL/min/kg
same,half-life,[24],4.34 h
same,AUC,[25],1360 ng·h/mL
same,solubility thermodynamic,[26],0.7 µg/mL

# — ChEMBL document CHEMBL2311407, “Design and synthesis of diazatricyclodecane agonists of the G-protein-coupled receptor 119” (J Med Chem, 2013)
